Source: ChEMBL document CHEMBL1811802, “Synthesis and significant cytostatic activity of 7-hetaryl-7-deazaadenosines” (J Med Chem, 2011)
pIC50: −log10 of the molar value. Calls of active or inactive are those of the source. No cut-off for these calls is given here.

How the values were obtained:
PC-3 [1] = assay: Cytotoxicity against human PC3 cells after 3 days by MTT assay; format: functional, cell-based; conditions: PC-3, 72 h
A549 = assay: Cytostatic activity against human A549 cells after 5 days by SRB assay; format: functional; conditions: A549, 120 h
How it was run: (§1)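 Cells seeded per line density, overnight at 37 °C; day-zero plate TCA-fixed. 5-fold serial dilutions added, 5-day incubation; TCA fixation, 0.057% SRB in 1% acetic acid 30 min, dye dissolved in 10 mM Tris pH 10.5, A500. Growth relative to day-zero and untreated; GIC50 from sigmoidal dose–response fit; mean of two independent experiments.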

DU-145 [2] = assay: Metabolic stability in human DU145 cells assessed as sodium ((2R,3S,4R,5R)-5-(4-amino-7H-pyrrolo[2,3-d]pyrimidin-7-yl)-3,4-dihydroxytetrahydrofuran-2-yl)methyl hydrogenphosphate-NMP formation per million of cells at 10 uM after 6 hrs by LC/MS/MS analysis; format: ADME, cell-based; conditions: du-145, 6 h
How it was run: (§2)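 Du145 seeded at 60% confluence in MEM/10% FBS; next day exposed to 10 μM compound for 6 or 24 h. Cells trypsinized, extracted in 70% MeOH, dried, resuspended in 1 mM ammonium phosphate pH 8.5. Nucleoside, NMP and NTP quantified by ion-pairing (dimethylhexylamine) LC/MS/MS against untreated-cell-extract standard curves; pmol per million cells.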

HL-60 = assay: Cytotoxicity against human HL60 cells after 3 days by XTT assay; format: functional, cell-based; conditions: HL-60, 72 h
How it was run: (§3)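 Suspension-grown cell lines, 3-day compound incubation; viability read by XTT metabolic assay; IC50 averaged from four independent experiments.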

CCRF-CEM = assay: Inhibition of RNA synthesis in human CCRF-CEM cells assessed as BrU incorporation at 1 to 5 times GI50 after 1 hr by FACS analysis; format: functional, cell-based
How it was run: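 CCRF-CEM cultured as for cell cycle (1× or 5× GIC50), pulsed with 1 mM 5-bromouridine 30 min. Paraformaldehyde/NP-40 fixation, anti-BrdU antibody cross-reacting with BrU, FITC secondary, propidium iodide/RNase counterstain, flow cytometry at 488 nm.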

[3] = Cytotoxicity against human MES-SA cells after 3 days by MTT assay; format: functional, cell-based; conditions: 72 h
[4] = Antitumor activity against mouse P388D1 cells xenografted in DBA/2 mouse assessed as increase of mean survival days at 75 mg/kg, ip qd administered as 2 cycles on day 1 to 3 and day 8 to 10; format: functional; conditions: route intraperitoneal
How it was run: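 P388D1 mouse leukemia cells, grown in RPMI with 10% FBS, were implanted ip at 10^5 cells per mouse on day 0 into female DBA/2 mice (18–22 g, SPF) and randomized 10 per group. Dosing was once daily ip in 50% PEG400/deionized water (pH 7.0) on days 1–3 and 8–10, with vehicle for controls. Deaths were recorded daily, and MST and %ILS were calculated.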

[5] = Antitumor activity against mouse P388D1 cells xenografted in DBA/2 mouse assessed as increase of mean survival days at 35 mg/kg, ip qd administered as 2 cycles on day 1 to 3 and day 8 to 10; conditions: route intraperitoneal
SK-OV-3 = assay: Cytotoxicity against human SKOV3 cells after 3 days by MTT assay; format: functional, cell-based; conditions: SK-OV-3, 72 h
PC-3 [6] = assay: Cytostatic activity against human PC3 cells after 5 days by SRB assay; format: functional; conditions: PC-3, 120 h; how it was run: as §1
HT-29 = assay: Cytotoxicity against human HT-29 cells after 3 days by MTT assay; format: functional, cell-based; conditions: HT-29, 72 h
[7] = Cytotoxicity against human U87MG cells after 3 days by MTT assay; format: functional, cell-based, U-87MG ATCC; conditions: U-87 MG, 72 h
LNCaP = assay: Cytotoxicity against human LNCAP cells after 3 days by MTT assay; format: functional, cell-based; conditions: 72 h
CT26 = assay: Cytotoxicity against mouse CT26 cells after 3 days by MTT assay; format: functional, cell-based; conditions: CT26, 72 h
DU-145 [8] = assay: Metabolic stability in human DU145 cells assessed as sodium ((2R,3S,4R,5R)-5-(4-amino-7H-pyrrolo[2,3-d]pyrimidin-7-yl)-3,4-dihydroxytetrahydrofuran-2-yl)methyl hydrogentriphosphate-NTP formation per million of cells at 10 uM after 24 hrs by LC/MS/MS analysis; format: ADME, cell-based; conditions: du-145, 24 h; how it was run: as §2
DU-145 [9] = assay: Metabolic stability in human DU145 cells assessed as sodium ((2R,3S,4R,5R)-5-(4-amino-7H-pyrrolo[2,3-d]pyrimidin-7-yl)-3,4-dihydroxytetrahydrofuran-2-yl)methyl hydrogentriphosphate-NTP formation per million of cells at 10 uM after 6 hrs by LC/MS/MS analysis; format: ADME, cell-based; conditions: du-145, 6 h; how it was run: as §2
K562 = assay: Cytotoxicity against human paclitaxel resistant K562 cells after 3 days by MTT assay; format: functional, cell-based; conditions: K562, 72 h
[10] = Cytotoxicity against human HeLaS3 cells after 3 days by XTT assay; format: functional, cell-based; conditions: HeLa S3, 72 h; how it was run: as §3
NCI-H23 = assay: Cytostatic activity against human NCI-H23 cells after 5 days by SRB assay; format: functional; conditions: NCI-H23, 120 h; how it was run: as §1

**Q.** With `Nc1ncnc2c1c(-c1cccs1)cn2[C@@H]1O[C@H](CO)[C@@H](O)[C@H]1O` as the molecule, how does the pIC50 (PC-3 [1]) read?
**A.** 5.06

**Q.** And the GI50 (A549)?
**A.** 0.007 µM

**Q.** And the Stability (DU-145 [2])?
**A.** 5.04 pmol

**Q.** And the pIC50 (HL-60)?
**A.** 6.02

**Q.** What about the inhibition (CCRF-CEM) of the same molecule?
**A.** Active

**Q.** And the pIC50 [3]?
**A.** 6.63

**Q.** And the MSD [4]?
**A.** 15.1 days

**Q.** What about the MSD [5] of the same molecule?
**A.** 15 days

**Q.** And the pIC50 (SK-OV-3)?
**A.** < 5.00

**Q.** What about the GI50 (PC-3 [6]) of the same molecule?
**A.** 1.62 µM

**Q.** And the pIC50 (HT-29)?
**A.** 7.02

**Q.** What about the pIC50 [7] of the same molecule?
**A.** < 5.00

**Q.** What about the pIC50 (LNCaP) of the same molecule?
**A.** 7.74

**Q.** What about the pIC50 (CT26) of the same molecule?
**A.** 6.91

**Q.** What about the Stability (DU-145 [8]) of the same molecule?
**A.** 1.96 pmol

**Q.** And the Stability (DU-145 [9])?
**A.** 0.53 pmol

**Q.** What about the pIC50 (K562) of the same molecule?
**A.** 7.33

**Q.** What about the pIC50 [10] of the same molecule?
**A.** 7.70

**Q.** What about the GI50 (NCI-H23) of the same molecule?
**A.** 0.0037 µM
